From ChEMBL document CHEMBL4002564, “Design, synthesis and cytotoxicity studies of novel pyrazolo[1, 5-a]pyridine derivatives” (Eur J Med Chem, 2017)
Calls of active or inactive are those of the source. The rule behind the calls is not given here.

Columns and labels:
MCF7 [1] = test: Antiproliferative activity against human MCF7 cells at 50 uM after 48 hrs by SRB assay; format: functional; details: MCF7, 48 h, read-out: GI
MCF7 [2] = test: Antiproliferative activity against human MCF7 cells at 1 uM after 48 hrs by SRB assay; format: functional; details: MCF7, 48 h, read-out: GI
Method in brief: (§1)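 Cells kept in RPMI-1640 with 2 mM glutamine, 10% FBS, penicillin/streptomycin, 37°C, 5% CO2. Seeded and grown 24 h, then test material in complete medium added and incubated 48 h. Fixed with cold TCA 1 h at 4°C, stained with 0.4% SRB in 1% acetic acid for 30 min, dye dissolved in 10 mM Tris pH 10.4, OD read at 540 nm.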

A549 [3] = test: Antiproliferative activity against human A549 cells at 1 uM after 48 hrs by SRB assay; format: functional; details: A549, 48 h, read-out: GI; method in brief: as §1
A549 [4] = test: Antiproliferative activity against human A549 cells at 50 uM after 48 hrs by SRB assay; format: functional; details: A549, 48 h, read-out: GI
PC-3 [5] = test: Antiproliferative activity against human PC3 cells at 50 uM after 48 hrs by SRB assay; format: functional; details: PC-3, 48 h, read-out: GI
PC-3 [6] = test: Antiproliferative activity against human PC3 cells at 1 uM after 48 hrs by SRB assay; format: functional; details: PC-3, 48 h, read-out: GI; method in brief: as §1
MCF7 [7] = test: Induction of apoptotic bodies formation in human MCF7 cells at 50 nM after 24 hrs by DAPI staining based immunofluorescence microscopy; format: functional, cell-based
HCT-116 [8] = test: Antiproliferative activity against human HCT116 cells at 50 uM after 48 hrs by SRB assay; format: functional; details: HCT-116, 48 h, read-out: GI
HCT-116 [9] = test: Antiproliferative activity against human HCT116 cells at 20 uM after 48 hrs by SRB assay; format: functional; details: HCT-116, 48 h, read-out: GI
Method in brief: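 Cells kept in RPMI-1640 with 2mM glutamine, 10% FBS, streptomycin and penicillin at 37°C, 5% CO2. Seeded cells grown 24 h, then exposed to compound in complete medium for 48 h. Fixed with cold TCA 1 h at 4°C, stained with 0.4% SRB 30 min, bound dye dissolved in 10mM Tris pH 10.4, OD read at 540 nm. Blank-subtracted percent growth inhibition taken against untreated cells as 100%.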

[10] = molecular target: T1, Epidermal growth factor receptor (Homo sapiens, UniProt P00533); test: Inhibition of recombinant EGFR (unknown origin) using poly (Glu4, Tyr) as substrate after 60 mins by ADP-glo kinase assay
T1 sequence (P00533 whole entry): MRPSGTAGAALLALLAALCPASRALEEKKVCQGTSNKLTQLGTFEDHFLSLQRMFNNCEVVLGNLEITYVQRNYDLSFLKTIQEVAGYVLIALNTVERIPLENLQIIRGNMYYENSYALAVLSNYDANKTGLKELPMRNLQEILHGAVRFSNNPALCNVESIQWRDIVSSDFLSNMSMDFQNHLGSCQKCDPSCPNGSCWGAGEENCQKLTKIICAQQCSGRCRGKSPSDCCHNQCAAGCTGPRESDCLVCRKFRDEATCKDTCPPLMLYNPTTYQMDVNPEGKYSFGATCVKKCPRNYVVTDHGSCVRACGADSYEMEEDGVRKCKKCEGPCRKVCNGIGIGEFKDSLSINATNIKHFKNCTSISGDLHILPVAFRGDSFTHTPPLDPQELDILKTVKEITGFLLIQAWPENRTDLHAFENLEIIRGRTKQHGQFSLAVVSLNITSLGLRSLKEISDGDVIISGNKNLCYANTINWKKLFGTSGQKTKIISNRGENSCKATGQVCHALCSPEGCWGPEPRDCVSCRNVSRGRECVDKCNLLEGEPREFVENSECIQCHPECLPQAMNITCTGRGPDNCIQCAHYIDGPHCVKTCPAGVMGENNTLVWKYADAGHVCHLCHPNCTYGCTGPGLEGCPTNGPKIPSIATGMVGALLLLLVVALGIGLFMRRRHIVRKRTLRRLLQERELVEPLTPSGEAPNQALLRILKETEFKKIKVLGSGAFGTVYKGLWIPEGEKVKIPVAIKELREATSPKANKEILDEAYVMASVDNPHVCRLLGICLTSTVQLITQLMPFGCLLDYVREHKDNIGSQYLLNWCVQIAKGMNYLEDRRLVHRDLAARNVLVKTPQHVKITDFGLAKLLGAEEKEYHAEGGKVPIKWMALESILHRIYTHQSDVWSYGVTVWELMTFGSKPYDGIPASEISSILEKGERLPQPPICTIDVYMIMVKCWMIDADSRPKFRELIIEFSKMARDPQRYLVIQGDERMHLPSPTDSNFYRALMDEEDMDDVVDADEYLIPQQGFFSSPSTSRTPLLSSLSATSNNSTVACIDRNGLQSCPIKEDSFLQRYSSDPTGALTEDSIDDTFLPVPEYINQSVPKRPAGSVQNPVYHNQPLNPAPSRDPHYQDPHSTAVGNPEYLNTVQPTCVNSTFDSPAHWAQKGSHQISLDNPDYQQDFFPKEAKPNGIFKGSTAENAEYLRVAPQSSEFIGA
Method in brief: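 ADP-Glo luminescent assay. Each reaction held 30 ng recombinant EGFR, 5 µM ATP and 0.2 µg/µl poly(Glu4,Tyr) in tyrosine kinase buffer with a compound dilution; 60 min at ambient temperature. Stopped with ADP-Glo reagent (40 min), then kinase detection reagent, luminescence read after 30 min. Blank (no enzyme) subtracted; activity expressed as % of the 0 µM reaction. Dilutions run in duplicate.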

[11] = molecular target: T1, Epidermal growth factor receptor; test: Inhibition of recombinant EGFR (unknown origin) using poly (Glu4, Tyr) as substrate assessed as inhibition at 1 uM after 60 mins by ADP-glo kinase assay
[12] = molecular target: T1, Epidermal growth factor receptor; test: Inhibition of recombinant EGFR (unknown origin) using poly (Glu4, Tyr) as substrate assessed as inhibition at 10 uM after 60 mins by ADP-glo kinase assay
[13] = molecular target: T1, Epidermal growth factor receptor; test: Inhibition of recombinant EGFR (unknown origin) using poly (Glu4, Tyr) as substrate assessed as inhibition at 30 uM after 60 mins by ADP-glo kinase assay
[14] = molecular target: T1, Epidermal growth factor receptor; test: Inhibition of recombinant EGFR (unknown origin) using poly (Glu4, Tyr) as substrate assessed as inhibition at 100 uM after 60 mins by ADP-glo kinase assay

COc1cccc2c1C(=O)c1c(O)c3c(c(O)c1C2=O)C[C@@](O)(C(=O)CO)C[C@@H]3O[C@H]1C[C@H](N)[C@H](O)[C@H](C)O1 [DOXORUBICIN]
inhibition of growth at 50 µM (MCF7 [1]): 62%
inhibition of growth at 1 µM (MCF7 [2]): 62%

CC(=O)O[C@H]1C(=O)[C@@]2(C)[C@H]([C@H](OC(=O)c3ccccc3)[C@]3(O)C[C@H](OC(=O)[C@H](O)[C@@H](NC(=O)c4ccccc4)c4ccccc4)C(C)=C1C3(C)C)[C@]1(OC(C)=O)CO[C@@H]1C[C@@H]2O [PACLITAXEL]
inhibition of growth at 1 µM (A549 [3]): 78%
inhibition of growth at 50 µM (A549 [4]): 78%
inhibition of growth at 50 µM (PC-3 [5]): 72%
inhibition of growth at 1 µM (PC-3 [6]): 72%
Activity (MCF7 [7]): Active

O=c1[nH]cc(F)c(=O)[nH]1 [FLUOROURACIL]
inhibition of growth at 50 µM (HCT-116 [8]): 58%
inhibition of growth at 20 µM (HCT-116 [9]): 58%

CCCCOC(=O)c1c(-c2ccccc2)nn2ccccc12
IC50 [10]: 23.7 µM
inhibition [11]: 16%
inhibition [12]: 37%
inhibition [13]: 51%
inhibition [14]: 72%
